{
  "source": "ChEMBL document CHEMBL1127736",
  "about": "“Isozyme-specific glutathione-S-transferase inhibitors: design and synthesis” (J Med Chem, 1994)",
  "key": {"[1]": {"target": "T1, Glutathione S-transferase A1 (Homo sapiens, UniProt P08263)", "T1 sequence (P08263 whole entry)": "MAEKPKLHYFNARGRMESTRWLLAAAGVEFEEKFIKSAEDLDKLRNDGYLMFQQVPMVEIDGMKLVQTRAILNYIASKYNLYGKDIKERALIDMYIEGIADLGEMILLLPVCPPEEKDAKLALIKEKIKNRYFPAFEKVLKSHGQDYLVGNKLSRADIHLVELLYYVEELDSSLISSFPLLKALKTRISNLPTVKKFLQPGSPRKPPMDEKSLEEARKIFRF", "assay": "Inhibitory activity was measured on recombinant human Glutathione-S-transferase A1 enzyme", "outline": "(§1)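 Enzyme inhibition was measured in the reaction of recombinant human GST isozymes (four isozymes tested) with glutathione and 1-chloro-2,4-dinitrobenzene (CDNB) as the electrophilic substrate. Ki values were determined by a previously published method. The error in each measurement is stated as ±30%.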"}, "[2]": {"target": "T2, Glutathione S-transferase Mu 1 (Homo sapiens, UniProt P09488)", "T2 sequence (P09488 whole entry)": "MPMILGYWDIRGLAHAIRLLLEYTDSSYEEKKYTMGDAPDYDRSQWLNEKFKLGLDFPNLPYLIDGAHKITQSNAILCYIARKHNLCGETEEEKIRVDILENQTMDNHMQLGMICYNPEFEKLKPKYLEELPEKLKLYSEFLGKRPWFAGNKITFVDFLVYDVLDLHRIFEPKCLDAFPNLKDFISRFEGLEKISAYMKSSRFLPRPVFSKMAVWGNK", "assay": "Inhibitory activity was measured on recombinant human Glutathione S-transferase Mu 1", "outline": "as §1"}, "[3]": {"target": "T3, Glutathione S-transferase Mu 2 (Homo sapiens, UniProt P28161)", "T3 sequence (P28161 whole entry)": "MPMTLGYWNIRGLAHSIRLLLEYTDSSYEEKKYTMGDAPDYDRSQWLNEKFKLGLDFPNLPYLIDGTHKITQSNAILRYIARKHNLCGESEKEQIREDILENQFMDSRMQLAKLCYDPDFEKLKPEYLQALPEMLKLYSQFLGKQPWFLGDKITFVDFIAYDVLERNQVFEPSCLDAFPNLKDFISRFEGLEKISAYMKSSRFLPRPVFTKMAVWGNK", "assay": "Inhibitory activity was measured on recombinant human Glutathione S-transferase Mu 2", "outline": "as §1"}, "[4]": {"target": "Glutathione S-transferase P (Homo sapiens, UniProt P09211)", "sequence (P09211 whole entry)": "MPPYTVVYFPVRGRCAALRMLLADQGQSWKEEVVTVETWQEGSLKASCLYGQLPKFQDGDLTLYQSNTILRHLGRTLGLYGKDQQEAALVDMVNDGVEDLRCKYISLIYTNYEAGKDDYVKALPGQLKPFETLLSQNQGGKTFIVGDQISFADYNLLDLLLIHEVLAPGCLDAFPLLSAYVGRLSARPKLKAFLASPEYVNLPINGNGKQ", "assay": "Inhibitory activity was measured on recombinant human Glutathione S-transferase P", "outline": "as §1"}, "[5]": {"target": "T2, Glutathione S-transferase Mu 1", "assay": "Inhibitory activity was measured on recombinant human Glutathione-S-transferase M1a enzyme", "outline": "as §1"}},
  "note": "Numbered stars: 1 amine (or outer) side, 2 acyl side, 3 side chain; on linkers, the order of the positions; unused ones are H or OH. Square brackets hold non-standard residues; d marks the D form. Peptide text beside a SMILES is read from it. * marks the point of attachment. γGlu = O=C(O)[CH](CCC(=O)[*:2])N[*:1]; Phg = N[CH](C(=O)O)c1ccccc1; Bn = c1ccc(C*)cc1",
  "data": [
    {"compound": "Cc1ccc(CSCC(NC(=O)CCC(N)C(=O)O)C(=O)NCCC(=O)O)cc1", "note": "(configuration not stated)", "values": [
      {"measurement": "Ki", "setting": "[1]", "result": 43, "unit": "µM"},
      {"measurement": "Ki", "setting": "[2]", "result": 2.1, "unit": "µM"},
      {"measurement": "Ki", "setting": "[3]", "result": 20, "unit": "µM"},
      {"measurement": "Ki", "setting": "[4]", "result": 40, "unit": "µM"}
    ]},
    {"compound": "NC(CCC(=O)NC(CSCc1ccc(Cl)cc1)C(=O)NC(C(=O)O)c1ccccc1)C(=O)O", "note": "(configuration not stated)", "values": [
      {"measurement": "Ki", "setting": "[1]", "result": 14.7, "unit": "µM"},
      {"measurement": "Ki", "setting": "[5]", "result": 15.1, "unit": "µM"},
      {"measurement": "Ki", "setting": "[3]", "result": 48.3, "unit": "µM"},
      {"measurement": "Ki", "setting": "[4]", "result": 0.12, "unit": "µM"}
    ]},
    {"compound": "CCCCCCSCC(NC(=O)CCC(N)C(=O)O)C(=O)NCC(=O)O", "note": "(configuration not stated)", "values": [
      {"measurement": "Ki", "setting": "[1]", "result": 0.84, "unit": "µM"},
      {"measurement": "Ki", "setting": "[2]", "result": 2, "unit": "µM"},
      {"measurement": "Ki", "setting": "[3]", "result": 36, "unit": "µM"}
    ]},
    {"compound": "NC(CCC(=O)NC(CSCc1ccccc1)C(=O)NCCC(=O)O)C(=O)O", "note": "(configuration not stated)", "values": [
      {"measurement": "Ki", "setting": "[1]", "result": 360, "unit": "µM"},
      {"measurement": "Ki", "setting": "[2]", "result": 22, "unit": "µM"},
      {"measurement": "Ki", "setting": "[3]", "result": 26, "unit": "µM"},
      {"measurement": "Ki", "setting": "[4]", "result": 710, "unit": "µM"}
    ]},
    {"compound": "CCCCCCSCC(NC(=O)CCC(N)C(=O)O)C(=O)NC(C(=O)O)c1ccccc1", "note": "(configuration not stated)", "values": [
      {"measurement": "Ki", "setting": "[1]", "result": 5.8, "unit": "µM"},
      {"measurement": "Ki", "setting": "[2]", "result": 41, "unit": "µM"},
      {"measurement": "Ki", "setting": "[3]", "result": 97, "unit": "µM"},
      {"measurement": "Ki", "setting": "[4]", "result": 0.85, "unit": "µM"}
    ]},
    {"compound": "CCCCCCSCC(NC(=O)CCC(N)C(=O)O)C(=O)NCCC(=O)O", "note": "(configuration not stated)", "values": [
      {"measurement": "Ki", "setting": "[1]", "result": 43, "unit": "µM"},
      {"measurement": "Ki", "setting": "[2]", "result": 11, "unit": "µM"},
      {"measurement": "Ki", "setting": "[3]", "result": 42, "unit": "µM"},
      {"measurement": "Ki", "setting": "[4]", "result": 550, "unit": "µM"}
    ]},
    {"compound": "NC(CCC(=O)NC(CSCc1ccccc1)C(=O)NC(C(=O)O)c1ccccc1)C(=O)O", "note": "(configuration not stated) (γGlu-Cys(Bn)-[Phg]-OH; configuration not given here)", "values": [
      {"measurement": "Ki", "setting": "[1]", "result": 24.3, "unit": "µM"},
      {"measurement": "Ki", "setting": "[2]", "result": 57.8, "unit": "µM"},
      {"measurement": "Ki", "setting": "[3]", "result": 184, "unit": "µM"},
      {"measurement": "Ki", "setting": "[4]", "result": 0.42, "unit": "µM"}
    ]}
  ]
}
